Legend:
14-3-3σ = molecular target: T1, 14-3-3σ (Homo sapiens, UniProt P31947); test: Intact MS conjugation of compound to 14-3-3σ; format: biochemical; settings: 14-3-3σ : cyclohexenone : NEM 1:10:10, overnight, 10 °C, BTP buffer pH 7
T1 sequence (P31947 1-231 limits assumed): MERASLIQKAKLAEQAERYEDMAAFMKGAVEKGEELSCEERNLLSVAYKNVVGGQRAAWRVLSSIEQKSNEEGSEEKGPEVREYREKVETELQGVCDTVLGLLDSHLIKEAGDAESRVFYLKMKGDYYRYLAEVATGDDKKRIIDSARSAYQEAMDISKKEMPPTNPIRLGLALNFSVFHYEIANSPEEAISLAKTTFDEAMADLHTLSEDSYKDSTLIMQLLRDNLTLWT
Summary of the method: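 Recombinant full-length 14-3-3σ (8 μM) was incubated overnight with 10 eq. (80 μM) of compound, with or without peptide, in 20 mM BTP buffer at pH 7 and 10 °C. Protein species (unmodified, conjugated, crosslinked) were read from deconvoluted intact mass spectra and expressed as percentage conjugation or crosslinking.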

[1] = L-cysteine–maleimide conjugation; cited from earlier work
[2] = molecular target: the peptide panel (mutated B-Raf peptides: +5 mutants and histidine scan); test: fluorescence polarisation

CCN1C(=O)C=CC1=O [NEM, N-ethylmaleimide]
conjugate formed on co-incubation of cyclohexenone and NEM (14-3-3σ): exclusively the 14-3-3σ–NEM conjugate

O=C1C=CC(=O)N1 [maleimide]
reaction rate (k2) [1]: 17.6 ± 0.9 × 10^3 M^−1 s^−1

B1: 14-3-3σ (natural protein)
chain: MERASLIQKAKLAEQAERYEDMAAFMKGAVEKGEELSCEERNLLSVAYKNVVGGQRAAWRVLSSIEQKSNEEGSEEKGPEVREYREKVETELQGVCDTVLGLLDSHLIKEAGDAESRVFYLKMKGDYYRYLAEVATGDDKKRIIDSARSAYQEAMDISKKEMPPTNPIRLGLALNFSVFHYEIANSPEEAISLAKTTFDEAMADLHTLSEDSYKDSTLIMQLLRDNLTLWT
Kd [2]: 1.8 to 135 µM

— publication PMC11752056 (Chemical Science, 2025)
